Molecules are shown by their SMILES. Values after ≈ are worked out from the molar mass of the structure shown.

Usually LD50 stands for the dose expected to kill half of the subjects tested. The low end stands for a more toxic substance, the high end for a less toxic substance.

For data set [1], the species on record is Gallus gallus. Description: Compound dose that inhibits transformation of chick embryo fibroblasts by Rous sarcoma virus, after 15 hr of incubation was determined in vitro. Compound dose that causes 16 % inhibition was reported. It counts as functional. The gist of the method:
(§1)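 Focus-formation assay with Rous sarcoma virus Schmidt-Ruppin subgroup D on confluent secondary chicken fibroblast monolayers (5 × 10^5 cells/plate). Compounds in DMSO (final <1%) were serially diluted from 10^-2 to 10^-5 M solutions before addition. Infection was ~150–200 focus-forming units per dish for 15 h at 37 °C. A 0.9% agar overlay held the same compound dilutions and was re-fed at day 3. Foci were scored 7–10 days post-infection, with virus-only and drug-only controls.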

The species named for data set [2] is Gallus gallus. Description: Compound dose that inhibits transformation of chick embryo fibroblasts by Rous sarcoma virus, after 15 hr of incubation was determined in vitro. Compound dose that causes 50 % inhibition was reported. The data set is classed as functional. Particulars: read-out: ID50 (the source's name). The gist of the method:
as §1

The species named for data set [3] is Gallus gallus. The experiment in a line: Compound dose that inhibits transformation of chick embryo fibroblasts by Rous sarcoma virus, after 15 hr of incubation was determined in vitro. Compound dose that causes 84 % inhibition was reported. It counts as functional. The gist of the method:
as §1

Data set [4] has as its system L1210. Description: Activity against cultured L1210 leukemic cells was determined in vitro, after 48 h of incubation. Compound dose that causes 16 % inhibition was reported. It counts as functional, Mus musculus. The method in brief:
(§2)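 L1210 cells in RPMI with 10% fetal calf serum, amino acids, vitamins and penicillin-streptomycin, seeded at 4.0–6.0 × 10^4 cells/mL in duplicate per concentration. At least six concentrations in 1:5 dilutions; 24–48 h humidified incubation under 5% CO2. Cells were counted with a Coulter counter, with untreated and Me2SO controls. ID values were derived by a previously described method.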

Data set [5] relates to L1210. The experiment in a line: Activity against cultured L1210 leukemic cells was determined in vitro, after 48 hr of incubation. Compound dose that causes 50 % inhibition was reported. It counts as functional. Particulars: Mus musculus, L1210, 48 h; read-out: ID50 (the source's name). The method in brief: as §2
Data set [6] relates to L1210. Description: Activity against cultured L1210 leukemic cells was determined in vitro, after 48 hr of incubation. Compound dose that causes 84 % inhibition was reported. It counts as functional, Mus musculus. The method in brief:
as §2

A short description of data set [7]: Compound dose that causes lethality by 50 %, was tested in mice. The data set is classed as ADME, organism-based. Particulars: mouse, in vivo. The method in brief: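 C57 Bl/6J mice, six per dose level. Drug was ground with an equal weight of acacia and suspended in saline, then dosed intraperitoneally by body weight.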
For data set [8], the system named is Moloney murine sarcoma virus. The experiment in a line: Compound was tested for 50% inhibitory dose against Moloney sarcoma virus. Particulars: read-out: ID50 (the source's name). It counts as functional.

For `Cc1ccsc1/C=N/N=C(/N)NO`, the ID16 came to 5.89 µM in the data set filed under Gallus gallus [1] and 16.89 µM with L1210 [4]. For the same compound, the IC50 turned out to be 18.5 µM in the data set filed under Gallus gallus [2] and 33.2 µM with L1210 [5]. For the same compound, the ID84 in the data set listed under Gallus gallus [3] was determined as 57.9 µM; with L1210 [6], 65.3 µM.

For `N/C(=N/N=C/c1ccccn1)NO`, the values for the ID16 in the data set filed under Gallus gallus [1] and in the data set on L1210 [4] were 1.01 µM and 4.4 µM, respectively. In addition, the IC50 in the data set listed under Gallus gallus [2] came to 2.76 µM; in the data set on L1210 [5] it was 10.9 µM. In addition, the ID84 came out at 7.55 µM in the data set listed under Gallus gallus [3] and 27 µM in the data set with L1210 [6]. In data set [7], this compound registered a median lethal dose (LD50) of 315 mg/kg.

As for `COc1cccc(/C=N/NC(=N)NO)c1`, the ID16 in the data set filed under Gallus gallus [1] is 7.15 µM; with L1210 [4], 4.2 µM. Also, the IC50 in the data set listed under Gallus gallus [2] amounted to 17.8 µM; in the data set with L1210 [5], 16 µM. The figures for the ID84 in the data set filed under Gallus gallus [3] and in the data set on L1210 [6] were 44.06 µM and 60.9 µM, respectively.

As to `Cc1cccc(/C=N/N=C(\N)NO)n1`, the values for the ID16 in the data set filed under Gallus gallus [1] and in the data set with L1210 [4] were 36 µM and 19.76 µM, respectively. In addition, the IC50 in the data set filed under Gallus gallus [2] was 114 µM; in the data set with L1210 [5] it was 42.1 µM. The ID84 turned out to be 361.3 µM in the data set filed under Gallus gallus [3] and 89.6 µM in the data set with L1210 [6].

Regarding `NC(/N=N/c1c(O)[nH]c2ccc(F)cc12)=N\O`, the ID16 in the data set listed under Gallus gallus [1] is 5.36 µM; in the data set on L1210 [4], 17.8 µM. Further, the IC50 in the data set listed under Gallus gallus [2] was determined as 18.3 µM; in the data set with L1210 [5] it was 48.4 µM. Further, the figures for the ID84 in the data set filed under Gallus gallus [3] and in the data set on L1210 [6] were 62.25 µM and 132 µM, respectively.

As for `N/C(=N\O)N/N=C/c1cccc(C(F)(F)F)c1`, the ID16 in the data set listed under Gallus gallus [1] amounted to 8.19 µM; in the data set on L1210 [4], 2.35 µM. Also, the IC50 stood at 18.2 µM in the data set listed under Gallus gallus [2] and 15.1 µM in the data set on L1210 [5]. Besides, the ID84 in the data set filed under Gallus gallus [3] stood at 40.61 µM; with L1210 [6], 96.4 µM.

With `N/C(=N\O)N/N=C/C1CCCCC1`, the ID16 in the data set filed under Gallus gallus [1] came to 9.11 µM; with L1210 [4], 9.34 µM. Besides, the results for the IC50 in the data set listed under Gallus gallus [2] and with L1210 [5] were 23.4 µM and 21.2 µM, respectively. Also, the ID84 in the data set filed under Gallus gallus [3] came out at 60.4 µM; in the data set with L1210 [6] it was 48.4 µM.

For `N/C(=N\O)N/N=C/c1cccs1`, the ID16 in the data set filed under Gallus gallus [1] worked out at 3.64 µM; in the data set with L1210 [4], 81.7 µM. The IC50 in the data set listed under Gallus gallus [2] was 11.8 µM; in the data set on L1210 [5], 34.1 µM. Further, the figures for the ID84 in the data set listed under Gallus gallus [3] and in the data set on L1210 [6] were 38.04 µM and 143 µM, respectively.

For `CCCCOc1cccc(/C=N/N=C(\N)NO)c1`, the ID16 in the data set listed under Gallus gallus [1] worked out at 2.66 µM; with L1210 [4], 3 µM. Moreover, the IC50 in the data set listed under Gallus gallus [2] was 10.2 µM; with L1210 [5], 8.54 µM. Besides, the ID84 in the data set listed under Gallus gallus [3] is 38.96 µM; with L1210 [6], 24.3 µM.

In the case of `CCCCCCOc1cccc(/C=N/N=C(\N)NO)c1`, the ID16 in the data set listed under Gallus gallus [1] came out at 1.18 µM; with L1210 [4], 2.96 µM. For the same compound, the IC50 in the data set listed under Gallus gallus [2] was 8.02 µM; in the data set with L1210 [5], 7.8 µM. The ID84 was 54.56 µM in the data set filed under Gallus gallus [3] and 20.6 µM in the data set on L1210 [6].

For the compound `N/C(=N\O)N/N=C/c1cccc(I)c1`, the ID16 was determined as 0.9 µM in the data set listed under Gallus gallus [1] and 4.07 µM in the data set with L1210 [4]. In addition, the figures for the IC50 in the data set filed under Gallus gallus [2] and in the data set on L1210 [5] were 3.45 µM and 12.5 µM, respectively. For the same compound, the ID84 in the data set filed under Gallus gallus [3] was determined as 13.33 µM; in the data set with L1210 [6], 38.5 µM. This compound also came in with an LD50 in data set [7] of 190 mg/kg.

Consider `N=C(NN)NO`, for which the ID16 in the data set listed under Gallus gallus [1] was 15.63 µM; in the data set with L1210 [4], 57.1 µM. Further, the IC50 in the data set filed under Gallus gallus [2] came out at 195 µM; in the data set on L1210 [5], 126 µM. Further, the ID84 in the data set listed under Gallus gallus [3] amounted to 2438 µM; with L1210 [6] it was 311 µM.

For the compound `N=C(N)NO.O=S(=O)(O)O` [HYDROXYGUANIDINE SULFATE], the ID16 came out at 192.7 µM in the data set filed under Gallus gallus [1] and 95.8 µM in the data set on L1210 [4]. Besides, the IC50 in the data set listed under Gallus gallus [2] amounted to 374 µM; in the data set with L1210 [5], 59.5 µM. Further, the ID84 is 725.8 µM in the data set filed under Gallus gallus [3] and 370 µM with L1210 [6].

For the compound `N=C(N)NO` [HYDROXYGUANIDINE], the IC50 in data set [8] was found to be 2 µg/mL (≈ 26.6 µM).

As for `NC(=O)NO` [HYDROXYUREA], the ID16 in the data set with L1210 [4] worked out at 1.99 µM. Further, in the data set on L1210 [5], the IC50 stood at 60.6 µM. Also, in the data set with L1210 [6], the ID84 was 181 µM.

These data come from ChEMBL document CHEMBL1122573, “Novel N-hydroxyguanidine derivatives as anticancer and antiviral agents” (J Med Chem, 1984).
